Results published in ChEMBL document CHEMBL4725434, “Discovery of Selective, Covalent FGFR4 Inhibitors with Antitumor Activity in Models of Hepatocellular Carcinoma” (ACS Med Chem Lett, 2020).
Calls of active or inactive are those of the source. The calls are words filed in the database; no cut-off is given here.

How the values were obtained:
[1] = Oral bioavailability in cynomolgus monkey at 10 mg/kg; type: ADME, organism-based, Macaca fascicularis; conditions: in vivo
[2] = Half life in mouse at 3 mg/kg, iv; type: ADME, organism-based; conditions: in vivo
[3] = AUC in cynomolgus monkey at 10 mg/kg, po; type: ADME, organism-based, Macaca fascicularis; design: dose 10 mg/kg; conditions: in vivo
[4] = AUC in mouse at 3 mg/kg, iv; type: ADME, organism-based; design: dose 3 mg/kg; conditions: in vivo
[5] = Volume of distribution at steady state in mouse at 3 mg/kg, iv; type: ADME, organism-based; conditions: in vivo, read-out: Vdss
[6] = Volume of distribution at steady state in cynomolgus monkey at 3 mg/kg, iv; type: ADME, organism-based, Macaca fascicularis; conditions: in vivo, read-out: Vdss
[7] = Clearance in mouse at 3 mg/kg, iv; type: ADME, organism-based; conditions: in vivo
Huh-7 [8] = test: Antitumor activity against human Huh7 cells xenografted in po dosed SCID mouse sorafenib-resistance established model assessed as tumor regression at 30 mg/kg, po bid for 11 days relative to untreated control; conditions: time 11.0 day
[9] = Cmax in rat at 10 mg/kg, po; type: ADME, organism-based; design: route oral, dose 10 mg/kg; conditions: in vivo
Huh-7 [10] = test: Antitumor activity against human Huh7 cells xenografted in po dosed SCID mouse sorafenib-resistance established model assessed as tumor regression measured after 11 days relative to untreated control; type: functional, organism-based; conditions: time 11.0 day
Summary of the method: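 Huh7 tumors grown subcutaneously in SCID mice were made sorafenib-resistant by oral sorafenib at 100 mg/kg daily for […]. Oral dosing was then given at 10, 30 or 100 mg/kg BID for 11 days. Sorafenib 100 mg/kg once daily was the comparator arm. Read-out was tumor growth as %ΔT/ΔC.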

[11] = AUC in rat at 3 mg/kg, iv; type: ADME, organism-based; design: dose 3 mg/kg; conditions: in vivo
[12] = Volume of distribution at steady state in rat 3 mg/kg, iv; type: ADME, organism-based; conditions: in vivo, read-out: Vdss
[13] = Oral bioavailability in mouse at 10 mg/kg; type: ADME, organism-based; conditions: in vivo
Huh-7 [14] = test: Antitumor activity against human Huh7 cells xenografted in po dosed SCID mouse sorafenib-resistance established model assessed as tumor regression at 100 mg/kg, po bid for 11 days relative to untreated control; conditions: time 11.0 day
[15] = Cmax in mouse at 10 mg/kg, po; type: ADME, organism-based; design: route oral, dose 10 mg/kg; conditions: in vivo
[16] = Clearance in rat at 3 mg/kg, iv; type: ADME, organism-based; conditions: in vivo
[17] = Half life in mouse at 10 mg/kg, po; type: ADME, organism-based; conditions: in vivo
FGFR4 (Homo sapiens) = test: In vivo receptor occupancy at FGFR4 in human Huh7 cells xenografted SCID mouse orthotopic model at 100 mg/kg, po qd after 10 hrs relative to control
[18] = Clearance in cynomolgus monkey at 3 mg/kg, iv; type: ADME, organism-based, Macaca fascicularis; conditions: in vivo
Hep 3B2 = test: Antitumor activity against human Hep3B cells xenografted in SCID mouse orthotopic model assessed as inhibition of tumor regression at 100 mg/kg, po bid measured after 28 days relative to control; conditions: time 28.0 day
[19] = Oral bioavailability in rat 10 mg/kg; type: ADME, organism-based; conditions: in vivo
[20] = AUC in rat at 10 mg/kg, po; type: ADME, organism-based; design: dose 10 mg/kg; conditions: in vivo
[21] = Half life in cynomolgus monkey at 3 mg/kg, iv; type: ADME, organism-based, Macaca fascicularis; conditions: in vivo
[22] = Half life in rat at 3 mg/kg, iv; type: ADME, organism-based; conditions: in vivo
[23] = AUC in mouse at 10 mg/kg, po; type: ADME, organism-based; design: dose 10 mg/kg; conditions: in vivo
[24] = Half life in cynomolgus monkey at 10 mg/kg, po; type: ADME, organism-based, Macaca fascicularis; conditions: in vivo
[25] = Half life in rat at 10 mg/kg, po; type: ADME, organism-based; conditions: in vivo
[26] = AUC in cynomolgus monkey at 3 mg/kg, iv; type: ADME, organism-based, Macaca fascicularis; design: dose 3 mg/kg; conditions: in vivo

SMILES: C=CC(=O)N[C@H]1COC[C@H]1Nc1ncc2cc(-c3c(Cl)c(OC)cc(OC)c3Cl)c(=O)n(C)c2n1
- bioavailability [1]: 27%
- t1/2 [2]: 2.1 h
- AUC [3]: 5660 ng·h/mL
- AUC [4]: 2910 ng·h/mL
- Vd [5]: 0.63 L/kg
- Vd [6]: 1.1 L/kg
- clearance [7]: 17.2 mL/min/kg
- Activity (Huh-7 [8]): Active
- Cmax [9]: 588 ng/mL
- Activity (Huh-7 [10]): inactive
- AUC [11]: 5610 ng·h/mL
- Vd [12]: 0.3 L/kg
- bioavailability [13]: 20%
- Activity (Huh-7 [14]): Active
- Cmax [15]: 423 ng/mL
- clearance [16]: 9 mL/min/kg
- half-life [17]: 1.8 h
- Activity (FGFR4 (Homo sapiens)): >80%
- clearance [18]: 8.4 mL/min/kg
- Activity (Hep 3B2): Active
- bioavailability [19]: 12%
- AUC [20]: 2230 ng·h/mL
- t1/2 [21]: 4.8 h
- t1/2 [22]: 2.1 h
- AUC [23]: 2960 ng·h/mL
- half-life [24]: 2 h
- half-life [25]: 3.2 h
- AUC [26]: 6420 ng·h/mL
